Compound activity as filed in PubChem BioAssay.
This is a sample that favours compounds with a hit; in the whole collection about 2.5% have one here.
JNK3 inh: blocks human JNK3 kinase activity; AID 746; P53779; hit rate 0.61% among 60,000; inhibition, % at 8 µM; purified JNK3 kinase activity, HTS; in the data active means inhibition above about 17%;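 further: 0% = DMSO and 100% = reference inhibitor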
Target sequence (P53779 whole entry, looked up): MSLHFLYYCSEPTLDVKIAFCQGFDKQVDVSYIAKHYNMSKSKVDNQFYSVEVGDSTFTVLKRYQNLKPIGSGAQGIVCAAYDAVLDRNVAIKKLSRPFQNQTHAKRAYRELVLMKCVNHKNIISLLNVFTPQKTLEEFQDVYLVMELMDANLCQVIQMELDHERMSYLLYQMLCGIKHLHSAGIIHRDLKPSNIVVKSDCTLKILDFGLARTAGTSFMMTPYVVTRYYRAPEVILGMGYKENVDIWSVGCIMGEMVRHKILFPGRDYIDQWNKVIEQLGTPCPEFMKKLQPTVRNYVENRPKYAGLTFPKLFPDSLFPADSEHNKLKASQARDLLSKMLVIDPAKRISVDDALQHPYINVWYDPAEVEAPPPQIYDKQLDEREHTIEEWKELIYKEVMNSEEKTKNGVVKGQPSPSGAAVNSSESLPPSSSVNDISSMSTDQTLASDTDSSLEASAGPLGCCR
HER2 expr 66K: Her2 kinase expression inhibition. SKBR-3 HER2 protein level, AlphaScreen, 18-24 h; hits give low values. AID 645. P04626. HER2 level % of control, % at 10 µM. hit rate 0.69% among 65,000;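 active means HER2 level under 5% of the carrier-only control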;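 further: 100% = DMSO carrier and 0% = 500 nM PU-H71 HSP90 inhibitor; lower value means stronger loss of Her2 protein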
Hsp90 inh: displaces geldanamycin probe from tumor Hsp90 | AID 429 | hit rate 0.35% among 64,000 | inhibition, % at 30 µM | NCI-N417 lysate Hsp90, Cy3B-geldanamycin FP displacement;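 active means inhibition above 50%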;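 further: 0% = tracer plus lysate wells and 100% = tracer alone without lysate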
AP complement: alternative pathway complement inhibition, orthogonal assay | Human serum alternative complement pathway, LPS-coated ELISA, C3 deposition; tested in compound mixtures | inhibition, % at 5 µM | hit rate 0.08% among 62,000 | AID 1235;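 active means inhibition above 30% in each of the two pooled mixtures holding the compound, so the lower value exceeds 30%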;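 further: 0% = serum in Mg-EGTA without compound and 100% = EDTA serum blank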
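Test system: human serum alternative complement pathway, C3 deposition on LPS-coated wells; also added: Plate-bound LPS; doses: 5 µM per compound in ten-compound mixtures; schedule: 1 h at 37 °C; detection: Anti-C3 ELISA, OD 450 nm; evaluation: percent inhibition of C3 deposition onto LPS; repeats: two pool placements per compound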
Jurkat tox 60K: reduces viability or proliferation of Jurkat cells; Jurkat E6.1 viability, ATP luminescence, 48 h; inhibition, % at 4 µM; hit rate 1.2% among 56,000;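 active means inhibition above the mean inhibition of all tested compounds plus 3 SD, cut at about 28% in these data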
HEK293 NFkB inh: inhibitors of the PMA/ionomycin-induced NF-kB reporter in HEK293 cells. hit rate 0.21% among 62,000. HEK-293 NF-kB luciferase reporter, luminescence. inhibition, % at 3 µM. AID 465;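 active means inhibition above the mean of all tested compounds plus 3 SD, cut at about 40% in these data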;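 further: 0% = stimulated DMSO wells and 100% = 10 µM reference inhibitor 5653914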
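Signal: luciferase luminescence; Material: HEK-293 cells with stable firefly luciferase reporter driven by four HIV NF-kB elements; Probe or stimulus: PMA with ionomycin; Replication: tested once; Times: 1 h compound pretreatment, then 16 h stimulation at 37 °C, 5% CO2; Benchmarks: DMSO and 10 µM reference inhibitor; Evaluation: per-plate % inhibition versus controls.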
Numbers without * were called inactive; nt = no result shown.

SMILES	JNK3 inh	HER2 expr 66K	Hsp90 inh	AP complement	Jurkat tox 60K	HEK293 NFkB inh
O=C(Nc1nc(-c2ccc(S(=O)(=O)N3CCCCCC3)cc2)cs1)c1cccs1	6.8	59.7	0.6	0.4	28.7*	12.0
CS(=O)(=O)c1ccc(Cl)c(NC(=O)COC(=O)CNC(=O)c2ccc(Br)o2)c1	-0.2	-21.9*	-1.4	27.8	15.2	13.4
CC(C)(C)c1ccc(S(=O)(=O)/C=C/C#N)cc1	nt	nt	-1.3	nt	nt	nt
COc1ccc(OC)c(C(C)NC(C)=O)c1 (stereo unspecified)	1.6	105.1	0.0	10.4	-1.6	16.3
CNC(=O)c1sc2nc(-c3ccc(OC)cc3)cn2c1C	-8.4	79.6	-2.6	-5.1	-7.3	-36.5
O=c1c(O)c(-c2ccc(O)c(O)c2)oc2cc(O)cc(O)c12	nt	nt	103.2*	nt	nt	nt
O=C(Nc1cccnc1)c1cnn2cccnc12	1.1	161.7	-2.9	10.0	5.2	13.1
O=S(=O)(c1ccccc1F)N(Cc1ccco1)Cc1nnc(-c2ccccc2Br)o1	-6.2	79.4	-1.2	27.2	13.5	12.9
COCCN(CC(=O)Nc1ccccc1)S(=O)(=O)c1ccc(S(=O)(=O)N2CCCC2)cc1	9.3	115.6	-1.1	12.5	3.9	15.8
O=C(CSc1oc(-c2ccccc2)nc1S(=O)(=O)c1ccc(F)cc1)NCC1CCCO1 (stereo unspecified)	nt	-21.4*	nt	5.8	nt	3.7
Cn1cc(/C(Cc2ccccc2)=N\O)c2ccccc21	-0.8	112.0	-1.2	-12.6	58.9*	9.4
COCCn1c(C)cc(C(=O)CSc2nnc3scc(-c4ccc(Cl)cc4)n23)c1C	-4.5	91.8	-4.9	nt	-11.6	4.4
CCNC(=O)c1nc[nH]c1C(=O)NCC	9.4	-21.8*	-3.0	-11.9	-6.6	-0.4
Cc1cc(-c2ccccc2C(=O)O)on1	-2.4	97.8	0.5	3.1	-13.9	6.1
c1ccc2[nH]c(CSc3ncnc4c3oc3ccccc34)nc2c1	19.0*	75.8	-4.1	5.6	8.1	22.3
COc1cc(NCCCC(C)N)c2ncccc2c1 (stereo unspecified)	-10.4	65.9	96.7*	10.6	1.2	7.7
COc1cc(NS(=O)(=O)c2ccc(C)cc2)c2ncccc2c1	-5.6	-5.2*	2.9	7.1	78.8*	4.3
Cn1nc(C(=O)Nc2c(-c3ccccc3)nc3sccn23)c2ccccc2c1=O	0.1	1.1*	-6.1	4.2	-4.9	14.5
CN1CCN(CCCNc2nc3ccccc3c3nc(-c4ccccc4)nn23)CC1	-0.7	-10.4*	-3.2	11.1	-4.8	12.6
CCc1ccccc1NC(=O)Cn1nnc(-c2cccs2)n1	2.3	102.1	-0.3	12.3	-3.0	16.6
O=C(CCCCCn1c(SCc2ccncc2)nc2ccccc2c1=O)NCc1ccco1	18.0*	145.9	-9.0	4.1	1.5	12.5
Cn1c(CCNC(=O)c2ccco2)nc2cc(NS(=O)(=O)c3ccc(Cl)cc3)ccc21	1.8	92.2	-3.2	18.5	2.8	10.6
CCN(CC(=O)Nc1ccc2c(c1)OCCO2)c1nc(-c2cccnc2)nc2ccccc12	2.6	96.0	-12.9	7.5	0.4	14.3
CCCC(=O)N1CCN(c2ccc(NC(=O)c3cc4ccccc4o3)cc2Cl)CC1	-1.7	-9.9*	0.2	13.3	19.3	27.3
COc1ccc2nc(NC(=O)c3cccc(OCc4c(C)noc4C)c3)sc2c1	3.3	79.9	-1.3	2.1	69.5*	18.5
SMILES	JNK3 inh	HER2 expr 66K	Hsp90 inh	AP complement	Jurkat tox 60K	HEK293 NFkB inh
COCc1nc2c([nH]1)c(=O)n(C)c(=O)n2CC(C)C	nt	nt	-1.8	nt	nt	nt
CCCN(S(=O)(=O)c1ccc(OCC)cc1)S(=O)(=O)c1cccs1	0.6	91.8	0.4	-19.1	-2.6	17.1
COc1ccc(CNc2nc3c(c(=O)n(Cc4ccc(F)cc4)c(=O)n3C)n2C)cc1	3.7	103.7	0.2	3.2	0.3	0.0
COc1ccc(NC(=O)c2cnc(C)cn2)c2ncccc12	3.7	77.6	-6.3	10.9	62.2*	2.0
Cc1nn(-c2ccccc2)c2sc(C(=O)OC3CCOC3=O)cc12 (stereo unspecified)	2.7	121.8	-1.7	22.6	5.1	29.3
CCOC(=O)C(NC(C)=O)(N1CCOCC1)C(F)(F)F (stereo unspecified)	5.4	96.7	-3.3	6.9	0.3	10.8
N#Cc1nn(-c2ccccc2)nc1N1CCCCC1	1.4	105.2	0.3	7.0	1.2	-3.0
Nc1cccc(C(=O)O)c1	-5.2	92.8	-0.9	6.7	nt	nt
COc1cc(NS(=O)(=O)c2ccc([N+](=O)[O-])cc2[N+](=O)[O-])c2ncccc2c1	nt	nt	26.0	nt	nt	nt
Cc1cc2nc(NC3=NCN(Cc4ccc5c(c4)OCO5)CN3)nc(C)c2cc1C	1.6	-5.8*	-7.4	12.2	11.4	10.5
CSc1cccc(NS(=O)(=O)c2ccccc2)c1	-1.3	108.4	-2.6	12.0	9.1	-9.4
COc1cccc(NC(=O)CSc2nnc(-c3cc(C)n(-c4ccccc4)c3C)o2)c1	-6.4	60.9	-8.3	14.9	2.8	41.3*
Cc1nnc(SCc2ccccc2F)n1NCc1cccs1	5.1	106.1	2.3	-2.5	0.3	7.5
O=S(=O)(c1cccc2c(I)cccc12)N1CCCNCC1	nt	nt	1.6	nt	nt	nt
COc1cc2c(cc1OC)C(c1cccs1)NCC2 (stereo unspecified)	nt	62.1	nt	18.0	nt	14.5
O=C(O)c1cccc(COc2ccccc2Cl)c1	nt	133.1	-1.3	6.0	nt	92.4*
Cc1ccc2c(C)nc(NC3=NCN(Cc4ccccc4)CN3)nc2c1	40.4*	104.7	0.8	4.3	4.6	-3.0
O=C(Nc1nc(-c2ccccc2)cs1)C1CCCN(S(=O)(=O)c2ccccc2)C1 (stereo unspecified)	2.2	64.3	-2.7	7.9	38.9*	11.1
CCN1CCN(S(=O)(=O)c2cc(OCC(=O)NC3CCCCC3)c(C)cc2Cl)CC1	3.0	85.2	-1.6	-1.3	53.3*	24.5
Nc1c(S(=O)(=O)O)cc(Nc2ccc(Nc3nc(Cl)nc(Nc4ccc(S(=O)(=O)O)cc4)n3)c(S(=O)(=O)O)c2)c2c1C(=O)c1ccccc1C2=O	nt	nt	38.7	nt	nt	nt
Cn1ncc2c(Nc3ccc(-c4ccccc4)cc3)ncnc21	-5.3	128.8	0.4	13.2	34.9*	7.7
O=[N+]([O-])c1ccc(-c2nc(-c3ccc(F)cc3)c(-c3ccncc3)[nH]2)cc1	nt	nt	2.9	nt	nt	nt
O=C(Nc1cccnc1)c1ccc(COc2ccccc2Br)o1	20.7*	71.3	-13.2	10.4	26.7	1.3
O=C(CSc1nnnn1-c1ccc2c(c1)OCO2)NCc1ccccc1	-6.8	76.5	-3.9	3.2	58.4*	15.9
CCN(CC)c1ccc(NC(=O)c2cccc(OC)c2)c(C)c1	-8.4	nt	-4.5	4.0	19.9	8.3
NCCCCNS(=O)(=O)c1cccc2c(Cl)cccc12	nt	nt	-3.0	nt	nt	nt
COc1ccc(OC)c(C(C)NC(=O)c2ccco2)c1 (stereo unspecified)	-1.4	97.3	-4.0	17.8	40.2*	9.5
